In PubChem BioAssay:
Results filed as inconclusive are left out.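 The calls were made as follows, unless noted: active = growth inhibition above 25% in both replicates, a cutoff set 3 SD above the mean; inconclusive = above 25% in only one replicate; inactive = the rest.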 Non-standard residues stand in square brackets, D forms with d. Residues, ends and D or L forms follow the SMILES beside them. ξ: configuration not given here. *: point of attachment. Cbz = O=C(OCc1ccccc1)*; ξV = CC(C)C(N)C(=O)O; OtBu = CC(C)(C)O*

Legend:
[1] = S. cerevisiae growth inhibition in permissive medium (OD615), pilot counter-assay for S. cerevisiae lifespan shortening project, permissive growth control (AID 705); settings: OD615, 24 h, at 10 µM, stronger effect = higher value
Method in brief: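 System: Engineered DeaD yeast | Buffer or medium: SC raffinose/galactose permissive medium | Incubation: Cells pre-grown 4 h, then 24 h compound exposure, 30 °C humidified | Measured by: Absorbance (optical density) at 615 nm | Read-out: Reduction in yeast growth (OD615)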

[2] = S. cerevisiae growth inhibition in restrictive medium, OD615, pilot screen, restrictive growth control, yeast lifespan reduction project (AID 706;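 active = growth inhibition above a set limit, 3 SD over mean compound inhibition, in both replicates, cut at about 43% in these data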;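 also: modified DeaD lifespan yeast strain shifted to restrictive glucose medium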); settings: OD615, 48 h, at 10 µM, stronger effect = higher value
Method in brief: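 Material: modified S. cerevisiae; Medium: glucose-based CSMM-D restrictive medium; Compound dosing: one concentration, 10 µM final, 0.25% DMSO; Incubation: 48 h compound exposure at 30 °C; Measured by: OD615.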

[3] = doxorubicin toxicity protection in MRP-1 cells – H69AR cells, CellTiter-Glo, duplicate, MRP-1 activator project, pilot screen (AID 807;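 active = viability increase at or above a cutoff of the median across tested compounds plus 3 SD, cut at about 8.5% in these data, passing the limit was not always enough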;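 also: compound pretreatment 18-22 h then 72 h combined with doxorubicin; 0% = doxorubicin alone and 100% = vehicle without doxorubicin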); settings: H69AR viability with doxorubicin, CellTiter-Glo luminescence; at 10 µM; stronger effect = higher value
[4] = viability of HCT116 without oncogenic beta-catenin – human colon tumor cells, pilot screen (AID 823;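 active = cell viability at or below a set limit in both duplicate runs, the limit being the all-compound median minus 4 SD, cut at about 23% in these data, passing the limit was not always enough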;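 also: 0% = wells killed by 20 µM Hyamine and 100% = untreated DMSO cell wells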); settings: HCT116 beta-catenin knockout viability, CellTiter-Glo, 60 h; at 10 µM; stronger effect = lower value
[5] = viability of PTEN-null HCT116 cells – cell-based, HCT116 clonal line, CellTiter-Glo, pilot screen (AID 824;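 active = viability at or below 27.92% in each of two runs, the all-compound median minus 4 SD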;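 also: 0% = 20 µM Hyamine control and 100% = vehicle cell control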); settings: HCT116 PTEN-deleted viability, 60 h, at 10 µM, stronger effect = lower value
[6] = RAM pathway blockade in budding yeast – dse1pr::URA3 reporter, 5-FOA selection, pilot screen (AID 869;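 active = inhibition over a set limit, the all-compound mean plus 3 SD, in both replicate runs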;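 also: 0% = DMSO wells with no growth and 100% = 10 µM 1-NA-PP1 with full growth; RAM network block rescues cells from 5-FOA so hits raise OD615 growth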); settings: S. cerevisiae dse1pr::URA3 5-FOA growth, OD615, 2 d; at 10 µM; stronger effect = higher value; strain carries analog-sensitive mutant Cbk1 kinase
[7] = RAM signaling pathway blockade in yeast – S. cerevisiae, Pdr1DBD-CYC8 efflux-inhibited sensitized strain, primary screen (AID 1298;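 active = RAM network inhibition above 8.4% in each of two replicates, 3 SD over the compound average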;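 also: 0% = DMSO untreated cells without growth and 100% = 10 µM 1-NA-PP1 full growth; higher means more yeast growth rescued from 5-FOA killing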); settings: S. cerevisiae cbk1-as DSE1-URA3 strain, 5-FOA growth OD615, 2 d; at 50 µM; stronger effect = higher value

O=C1N(O)C2(C=CCCC2)/C(=N\O)C12CCCCC2 (configuration not stated)
inactive: growth inhibition [1] -11.1% | growth inhibition [2] -1.67% | viability increase [3] -2.64% | viability [4] 90.1% | viability [5] 100% | inhibition [6] -0.15% | RAM network inhibition [7] 1.27%

CC(C)C(NC(=O)OCc1ccccc1)C(=O)NCC(=O)OC(C)(C)C (configuration not stated) (Cbz-[ξV]-Gly-OtBu)
inactive: growth inhibition [1] -5.84% | growth inhibition [2] -2.87% | viability increase [3] 0.2% | viability [4] 96.6% | viability [5] 95.2% | inhibition [6] 1.82% | RAM network inhibition [7] 3.16%

O=C(NCCn1ccc2ccccc21)c1ccc(S(=O)(=O)N2CCOCC2)cc1
inactive: growth inhibition [1] 3.54% | growth inhibition [2] -8.71% | viability increase [3] -2.92% | viability [4] 101% | viability [5] 96.7% | inhibition [6] 0.33% | RAM network inhibition [7] 6.66%

COc1ccc(-c2cc(C(F)F)n3ncc(C(=O)N4CCN(C(=O)c5ccco5)CC4)c3n2)cc1
inactive: growth inhibition [1] -2.55% | growth inhibition [2] -0.9% | viability increase [3] -5.07% | viability [4] 74.5% | viability [5] 72.6% | inhibition [6] 0.475% | RAM network inhibition [7] 10.2%

C=CCSc1nc2c(cnn2-c2ccc(C)c(C)c2)c(=O)[nH]1
inactive: growth inhibition [1] -6.23% | growth inhibition [2] -5.07% | viability increase [3] -1.43% | viability [4] 93.3% | viability [5] 93.1% | inhibition [6] 4.19% | RAM network inhibition [7] 0.11%

COc1ccc(-c2nn(CC(=O)N(C)C)c(=O)c3ccccc23)cc1
inactive: growth inhibition [1] -7.62% | growth inhibition [2] -6.71% | viability increase [3] -1.08% | viability [4] 99.8% | viability [5] 86.4% | inhibition [6] 1.01% | RAM network inhibition [7] 0.6%

CC(=O)c1cc(CN2C(=O)CCC2=O)cs1
inactive: growth inhibition [1] -5.33% | growth inhibition [2] -9.9% | viability increase [3] -0.46% | viability [4] 94.1% | viability [5] 95.6% | inhibition [6] 1.64% | RAM network inhibition [7] 1.46%

O=C1c2ccccc2S(=O)(=O)N1CC(O)COc1ccc(Br)cc1 (configuration not stated)
inactive: growth inhibition [1] -2.32% | growth inhibition [2] 5.18% | viability increase [3] -0.35% | viability [4] 106% | viability [5] 97.4% | inhibition [6] 1.39% | RAM network inhibition [7] 2.2%

O=C(c1cc(-c2cccc(O)c2)on1)N1CCc2ccccc2C1
inactive: growth inhibition [1] -7.54% | growth inhibition [2] -17.6% | viability increase [3] 1.48% | viability [4] 114% | viability [5] 99.2% | inhibition [6] 0.005% | RAM network inhibition [7] -2.99%

CC(=O)NC(C)c1nc2ccccc2n1Cc1ccccc1F (configuration not stated)
inactive: growth inhibition [1] -5.38% | growth inhibition [2] -3.36% | viability increase [3] 0.25% | viability [4] 102% | viability [5] 93.8% | inhibition [6] 3.67% | RAM network inhibition [7] 5.71%

O=C(Nc1ccc(N2CCCCC2)cc1)c1cncc(Br)c1
inactive: growth inhibition [1] 5.98% | growth inhibition [2] 15.3% | viability increase [3] -4.57% | viability [4] 100% | viability [5] 96.8% | inhibition [6] 1.98% | RAM network inhibition [7] 5.26%

CCOC(=O)CCc1c(C)c2c(C)nn(-c3ccccc3)c2[nH]c1=O
inactive: growth inhibition [1] -2.26% | growth inhibition [2] -0.33% | viability increase [3] -1.19% | viability [4] 99% | viability [5] 95.9% | inhibition [6] 1.65% | RAM network inhibition [7] 1.84%

O=C(Cn1nc(Cc2cccnc2)c2ccccc2c1=O)NCC1COc2ccccc2O1 (configuration not stated)
inactive: growth inhibition [1] 3.08% | growth inhibition [2] -0.92% | viability increase [3] -1.71% | viability [4] 90.5% | viability [5] 95.3% | inhibition [6] 1.99% | RAM network inhibition [7] 0.96%

COc1ccccc1-c1cc(N)n(S(=O)(=O)c2ccc(F)c(C)c2)n1
inactive: growth inhibition [1] -9.16% | growth inhibition [2] -5.82% | viability increase [3] -3.08% | viability [4] 55% | viability [5] 64% | inhibition [6] 4.39% | RAM network inhibition [7] 3.97%

O=C(c1cc2ccccn2n1)N1CCCC1
inactive: growth inhibition [1] -5.76% | growth inhibition [2] -2.7% | viability increase [3] -1.17% | viability [4] 103% | viability [5] 100% | inhibition [6] 1.79% | RAM network inhibition [7] 6.63%

O=C1c2ccccc2-c2nc3ncnn3c(-c3ccccc3Cl)c21
inactive: growth inhibition [1] -6.53% | growth inhibition [2] -0.65% | viability increase [3] -3.38% | viability [4] 83.3% | viability [5] 76.9% | inhibition [6] 0.39% | RAM network inhibition [7] 0.58%

CC(CNCc1ccc2c(c1)OCO2)NCc1ccc2c(c1)OCO2 (configuration not stated)
inactive: growth inhibition [1] -14% | growth inhibition [2] -7.7% | viability increase [3] -3.34% | viability [4] 75% | viability [5] 77.2% | inhibition [6] -0.175% | RAM network inhibition [7] 1.32%

COc1ccc(NC(=O)Nc2nnc(N3CCCCC3C)s2)cc1OC (configuration not stated)
inactive: growth inhibition [1] -5.21% | growth inhibition [2] -10.4% | viability increase [3] -1.91% | viability [4] 99.2% | viability [5] 97.4% | inhibition [6] 2.48% | RAM network inhibition [7] 3.85%

COc1ccc(Nc2cc(C)nc3nc(C)nn23)cc1Cl
inactive: growth inhibition [1] 0.45% | growth inhibition [2] 13.4% | viability increase [3] -3.91% | viability [4] 101% | viability [5] 93.5% | inhibition [6] -0.465% | RAM network inhibition [7] -0.01%

c1coc(Cn2c(SCc3nc4ccccc4[nH]3)nnc2-c2cccs2)c1
inactive: growth inhibition [1] 0.98% | growth inhibition [2] 21.3% | viability increase [3] -1.17% | viability [4] 93% | viability [5] 89.8% | inhibition [6] 3.64% | RAM network inhibition [7] 1.24%

Cc1noc(NS(=O)(=O)c2ccc(NC(=O)COc3ccc(Cl)cc3Cl)cc2)c1C
inactive: growth inhibition [1] -2.93% | growth inhibition [2] 10.8% | viability increase [3] -0.49% | viability [4] 100% | viability [5] 98.6% | inhibition [6] 2.39% | RAM network inhibition [7] 7.51%

COc1ccc(CSc2nnnn2C)cc1F
inactive: growth inhibition [1] -3.21% | growth inhibition [2] 4.8% | viability increase [3] -0.89% | viability [4] 91.4% | viability [5] 95% | inhibition [6] 2.62% | RAM network inhibition [7] -0.46%

Cc1onc(-c2ccccc2)c1C(=O)N1CCN(C/C=C/c2ccccc2)CC1
inactive: growth inhibition [1] -2.69% | growth inhibition [2] 5.24% | viability increase [3] -5.02% | viability [4] 78.9% | viability [5] 75.6% | inhibition [6] 2.72% | RAM network inhibition [7] 3.92%

COc1cccc(/C=C2\N=C(SC)SC2=O)c1OC
inactive: growth inhibition [1] -20.1% | growth inhibition [2] -7.18% | viability increase [3] -3.76% | viability [4] 89.8% | viability [5] 105% | inhibition [6] 3.8% | RAM network inhibition [7] 8.12%

CCOC(=O)C1=C(N)OC2=C(C(=O)CCC2)C1c1ccccc1OCC (configuration not stated)
inactive: growth inhibition [1] -3.85% | growth inhibition [2] -4.66% | viability increase [3] -0.08% | viability [4] 100% | viability [5] 103% | inhibition [6] 1.05% | RAM network inhibition [7] 8.68%

O=C(Nc1ccccc1)N(CCc1ccncc1)C1CCCCC1
inactive: growth inhibition [1] -7% | growth inhibition [2] -2.46% | viability increase [3] -2.85% | viability [4] 97.4% | viability [5] 98.9% | inhibition [6] 1.18% | RAM network inhibition [7] -0.83%

CCOc1ccccc1-c1nc(C(N)=O)c2[nH]c(=O)n(-c3ccc(F)cc3)c2n1
inactive: growth inhibition [1] -8.26% | growth inhibition [2] -0.005% | viability increase [3] -4.08% | viability [4] 90.2% | viability [5] 83.9% | inhibition [6] 0.93% | RAM network inhibition [7] -0.71%

Cc1cc(Nc2ccccc2F)n2nc(C)nc2n1
inactive: growth inhibition [1] -13% | growth inhibition [2] -6.23% | viability increase [3] -1.87% | viability [4] 99.2% | viability [5] 99.5% | inhibition [6] 1.95% | RAM network inhibition [7] 0.37%

CCCC(NS(=O)(=O)c1ccc(Br)cc1)C(=O)O (configuration not stated)
inactive: growth inhibition [1] -3.98% | growth inhibition [2] -0.42% | viability increase [3] -0.09% | viability [4] 104% | viability [5] 99.3% | inhibition [6] 0.57% | RAM network inhibition [7] 4.41%

CCOc1ccc(NC(=O)CSc2nc3c(c(=O)n2C)SC(C)C3)cc1 (configuration not stated)
inactive: growth inhibition [1] -13.6% | growth inhibition [2] -13.2% | viability increase [3] -0.83% | viability [4] 93.5% | viability [5] 91.6% | inhibition [6] 4.75% | RAM network inhibition [7] 5.69%

O=C(OCCN1C(=O)c2ccccc2C1=O)c1cc2ccccc2o1
inactive: growth inhibition [1] -11.6% | growth inhibition [2] -4.04% | viability increase [3] 0.07% | viability [4] 97.3% | viability [5] 99.1% | inhibition [6] 2.92% | RAM network inhibition [7] 3.68%

CC(c1ccccc1)N1CC(C(=O)N2CCN(c3ccccc3)CC2)CC1=O (configuration not stated)
inactive: growth inhibition [1] 0.43% | growth inhibition [2] 1.48% | viability increase [3] -1.1% | viability [4] 104% | viability [5] 101% | inhibition [6] 0.54% | RAM network inhibition [7] 4.4%

O=C(NCc1ccccc1)c1ccc(CN2CCOCC2)cc1
inactive: growth inhibition [1] 7.58% | growth inhibition [2] 2.15% | viability increase [3] -0.24% | viability [4] 100% | viability [5] 104% | inhibition [6] 0.89% | RAM network inhibition [7] 9.41%

O=C1C2CCCN2C(c2ccc(Br)cc2)N1c1ccc(F)cc1 (configuration not stated)
inactive: growth inhibition [1] -4.66% | growth inhibition [2] -3.76% | viability increase [3] -3.07% | viability [4] 94.2% | viability [5] 90% | inhibition [6] 2.89% | RAM network inhibition [7] 9.1%

Cc1nc(CNS(=O)(=O)c2ccccc2F)cs1
inactive: growth inhibition [1] -2.92% | growth inhibition [2] 0.715% | viability increase [3] -0.6% | viability [4] 94.1% | viability [5] 91.5% | inhibition [6] 0.335% | RAM network inhibition [7] -0.57%

COC(=O)C1=C(C)Nc2ccc(C)cc2S1
inactive: growth inhibition [1] 14.1% | growth inhibition [2] 29.2% | viability increase [3] -2.27% | viability [4] 98.8% | viability [5] 100% | inhibition [6] 1.25% | RAM network inhibition [7] 3.11%
